The source of these data is article PMC4749511 (Bioorganic & medicinal chemistry, 2015).

“Also recorded” adds a separate entry of the source.

The target in assay [1] is T1, human Rce1 (HsRce1) (Homo sapiens, UniProt Q9Y256).
T1 sequence (Q9Y256 1-329): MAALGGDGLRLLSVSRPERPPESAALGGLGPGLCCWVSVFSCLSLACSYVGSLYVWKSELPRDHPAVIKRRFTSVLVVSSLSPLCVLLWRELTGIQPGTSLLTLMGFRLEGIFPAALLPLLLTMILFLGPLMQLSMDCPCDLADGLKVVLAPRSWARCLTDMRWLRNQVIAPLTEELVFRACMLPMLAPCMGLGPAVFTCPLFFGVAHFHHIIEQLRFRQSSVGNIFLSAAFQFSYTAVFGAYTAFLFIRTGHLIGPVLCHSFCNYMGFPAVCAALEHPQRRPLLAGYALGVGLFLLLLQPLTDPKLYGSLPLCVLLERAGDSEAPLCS
Description: In vitro fluorescence-based CaaX proteolysis assay. It is filed as biochemical. The settings on record: single-point, 10 μM. The procedure, abridged:
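Membranes from yeast expressing HsRce1, in 200 mM Tris pH 7.5, 200 mM NaCl, 1 mg/mL BSA. Preincubated with test compound (from 50× DMSO stock) for 15 min at 30 °C in duplicate wells. Started with quenched ABZ-KSKTKC(farnesyl)QLIM at 20 μM final; membranes 0.25 mg/mL final. Fluorescence 320/420 nm read every 30-60 s for 60 min at 30 °C. Initial velocities expressed as % of DMSO control, normalised by trypsin (10 μg/mL) full digestion.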

The target in assay [2] is T1, human Rce1 (HsRce1). Conditions: read-out: HsRce1 IC50; in vitro proteolysis assay; cited from earlier work.
The test system of assay [3] is GFP-Ras2p reporter. The settings on record: yeast cells; cited from earlier work.
Assay [4] concerns EGFP-K-Ras (K-Ras4b). Description: EGFP-K-Ras plasma membrane localization by confocal microscopy. The settings on record: HCT-116 cells, 20 hours. It is filed as cell-based, human. The method, boiled down: (§1)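 HCT-116 cells (DMEM, 10% FBS, 1% NEAA, 37 °C, 5% CO2) seeded at 4 × 10^4 per glass-bottom well and transfected 24 h later with the EGFP-Ras plasmid (0.5 μg DNA per 1 μL TrueFect). Treated with FTI or DMSO vehicle for 20 h, then live confocal imaging (488 nm excitation, 500-600 nm emission), at least 40 cells per condition. Normalised (0-1) line-scan intensity across each cell; PM width 1 μm.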

The subject of assay [5] is EGFP-N-Ras. Description: EGFP-N-Ras plasma membrane localization by confocal microscopy. The settings on record: HCT-116 cells, FTI 2 μM, 20 hours. It is filed as cell-based, human. The method, boiled down:
as §1

The subject of assay [6] is EGFP-H-Ras. The experiment in a line: EGFP-H-Ras plasma membrane localization by confocal microscopy. Conditions: HCT-116 cells, FTI 2 μM, 20 hours. It is filed as cell-based, human. The procedure, abridged: as §1
The target of assay [7] is rat FTase (Rattus norvegicus, UniProt Q02293+Q04631). Description: Fluorescence-based FTase assay. It is filed as biochemical. Conditions: tested at 10, 25 and 50 μM. The procedure, abridged:
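Rat FTase added in enzyme solution (62.5 nM FTase, Tris pH 7.5, ZnCl2, MgCl2, KCl, DTT, BSA) to start reaction. Wells held dansyl-GCVLS, FPP, DTT, Tris pH 7.5, MgCl2, ZnCl2, octyl-β-D-glucopyranoside and test compound in DMSO (12.5 μL DMSO per 250 μL). Fluorescence read at 340 nm excitation, 535 nm emission, every 40 s for 1 h. Rate from first 10 min converted to nM/s via νi = RP/ΔF.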

For `Oc1c(CNc2ccccc2)ccc2cccnc12` [Compound 20, 7-((Phenylamino)methyl)quinolin-8-ol], the “HsRce1 inhibition (in words)” value in assay [1] is reported as “no significant effect on Rce1 proteolysis activity”.
The IC50 is the concentration that inhibits the measured activity by half. `O=C(O)c1ccc(NC(c2ccccc2)c2ccc3cccnc3c2O)cc1` (stereo not drawn) [Compound 1, 4-(((8-Hydroxyquinolin-7-yl)(phenyl)methyl)amino)benzoic acid]: the IC50 in assay [2] was 9 µM. Further, the “GFP-Ras2p reporter mislocalization (in words)” value in assay [3] is reported as “mislocalizes a GFP-Ras2p reporter”. Also, in assay [4] (Rce1 inhibitor 25 μM), the “K-Ras PM association (percent of total fluorescence at the PM)” value was “more effective at mislocalizing K-Ras than the FTI”.
For the molecule `Oc1ccc2ccc(O)c(C(Nc3ccccc3)c3ccccc3)c2c1` (stereo not drawn) [Compound 35, 1-(Phenyl(phenylamino)methyl)naphthalene-2,7-diol], the “HsRce1 inhibition (in words)” value in assay [1] was “weaker inhibitors”.
On the same count and under the same terms, the same measure for `c1ccc(NC(c2ccccc2)c2ccc3cccnc3c2)cc1` (stereo not drawn) [Compound 43, N-(Phenyl(quinolin-7-yl)methyl)aniline]: “little inhibitory activity”.
With `Oc1c(C(Nc2ccccc2)c2ccccc2)cc(Br)c2ccccc12` (stereo not drawn) [Compound 33, 4-Bromo-2-(phenyl(phenylamino)methyl)naphthalen-1-ol], the “HsRce1 inhibition (in words)” value in assay [1] is reported as “retained inhibitory activity”.
As to `O=C(O)c1ccc(NC(c2ccc3cccnc3c2O)C2CCCCC2)cc1` (stereo not drawn) [Compound 17, 4-((Cyclohexyl(8-hydroxyquinolin-7-yl)methyl)amino)benzoic acid], the “K-Ras PM association (percent of total fluorescence at the PM)” value in assay [4] (Rce1 inhibitor 25 μM) is “more effective at mislocalizing K-Ras than the FTI”.
In the case of `O=C(O)c1ccc(NC(c2ccc(F)cc2)c2ccc3cccnc3c2O)cc1` (stereo not drawn) [Compound 6, 4-(((4-Fluorophenyl)(8-hydroxyquinolin-7-yl)methyl)amino)benzoic acid], in assay [4] (Rce1 inhibitor 25 μM), the “K-Ras PM association (percent of total fluorescence at the PM)” value was “more effective at mislocalizing K-Ras than the FTI”.
In the case of `O=C(O)c1ccc(NC(c2ccccc2)c2ccccc2)cc1` [Compound 51, 4-(Benzhydrylamino)benzoic acid], the “HsRce1 inhibition (in words)” value in assay [1] was “inactive; also recorded: Neither the ethyl ester 48 nor the acid derivative 51 showed any effect upon inhibition of the enzyme”.
As for `CCCCCCCCOc1ccc(C(Nc2ccccc2)c2ccc3cccnc3c2O)cc1` (stereo not drawn) [Compound 26, 7-((4-(Octyloxy)phenyl)(phenylamino)methyl)quinolin-8-ol], the “HsRce1 inhibition (in words)” value in assay [1] is given as “did not inhibit HsRce1 activity significantly”.
`O=C(O)c1ccc(NC(c2cccnc2)c2ccc3cccnc3c2O)cc1` (stereo not drawn) [Compound 16, 4-(((8-Hydroxyquinolin-7-yl)(pyridin-3-yl)methyl)amino)benzoic acid]: the “HsRce1 inhibition (in words)” value in assay [1] is “no significant reduction in Rce1 activity”.
Regarding `CC[C@H](C)[C@@H](CO[C@@H](Cc1ccccc1)C(=O)N[C@@H](CCS(C)(=O)=O)C(=O)OC(C)C)NC[C@@H](N)CS` [L744,832], the “N-Ras PM association (percent of total fluorescence at the PM)” value in assay [5] was below 10%. For the same molecule, the “H-Ras PM association (percent of total fluorescence at the PM)” value in assay [6] is below 10%. Besides, the “K-Ras PM association (percent of total fluorescence at the PM)” value in assay [4] (FTI 2 μM) is on record as around 35%.
Consider `CCOC(=O)c1ccc(NC(c2ccc(Br)cc2)c2ccc(Br)cc2)cc1` [Compound 50, Ethyl 4-((bis(4-bromophenyl)methyl)amino)benzoate], for which the “HsRce1 inhibition (in words)” value in assay [1] was “relatively inactive”.
Still for that read-out and setting: under `CCOC(=O)c1ccc(NC(c2ccccc2)c2ccccc2)cc1` [Compound 48, Ethyl 4-(benzhydrylamino)benzoate] stands “Neither the ethyl ester 48 nor the acid derivative 51 showed any effect upon inhibition of the enzyme”; under `O=C(O)c1ccc(NC(c2ccccn2)c2ccc3cccnc3c2O)cc1` (stereo not drawn) [Compound 15, 4-(((8-Hydroxyquinolin-7-yl)(pyridin-2-yl)methyl)amino)benzoic acid], “no significant reduction in Rce1 activity”.
Regarding `Oc1c(C(Nc2ccccc2)c2ccccc2)ccc2cccnc12` (stereo not drawn) [Compound 2, 7-(Phenyl(phenylamino)methyl)quinolin-8-ol], the “FTase activity inhibition (in words)” value in assay [7] is recorded as “not inhibited”. Moreover, the “K-Ras PM association (percent of total fluorescence at the PM)” value in assay [4] (Rce1 inhibitor 25 μM) was “more effective at mislocalizing K-Ras than the FTI”.
In the case of `Oc1c(C(Nc2ccccc2)c2c(F)cc(Br)cc2F)ccc2cccnc12` (stereo not drawn) [Compound 24, 7-((4-Bromo-2,6-difluorophenyl)(phenylamino)methyl)quinolin-8-ol], the “HsRce1 inhibition (in words)” value in assay [1] is “no significant reduction in Rce1 activity”.
With `O=C(O)c1ccc(NC(c2ccccc2)c2ccc(Br)cc2)cc1` (stereo not drawn) [Compound 52, 4-(((4-Bromophenyl)(phenyl)methyl)amino) benzoic acid], the “HsRce1 inhibition (in words)” value in assay [1] is “relatively inactive”.
As to `O=C(O)c1ccc(NC(c2ccc(Br)cc2)c2ccc(Br)cc2)cc1` [Compound 53, 4-((bis(4-Bromophenyl)methyl)amino)benzoic acid], the “HsRce1 inhibition (in words)” value in assay [1] is “relatively inactive”.
Same read-out and setting: under `O=[N+]([O-])c1ccc(C(Nc2ccccc2)c2ccc3cccnc3c2O)cc1` (stereo not drawn) [Compound 7, reference compound] stands “did not inhibit HsRce1 activity significantly”.
Regarding `O=C(O)c1cccc(NC(c2ccccc2)c2ccc3ccccc3c2O)c1` (stereo not drawn) [Compound 30, 3-(((1-Hydroxynaphthalen-2-yl)(phenyl)methyl)amino)benzoic acid], the “FTase activity inhibition (in words)” value in assay [7] was “not inhibited”.
Consider “Methyl 4-(((8-methoxyquinolin-7-yl)(phenyl)methyl)amino)benzoate [Compound 32]”, for which the “HsRce1 inhibition (in words)” value in assay [1] was “little inhibitory activity”.
With `CCOC(=O)c1ccc(NC(c2ccccc2)c2ccc(Br)cc2)cc1` (stereo not drawn) [Compound 49, Ethyl 4-(((4-bromophenyl)(phenyl)methyl)amino)benzoate], the “HsRce1 inhibition (in words)” value in assay [1] was “relatively inactive”.
Still for that read-out and setting: under `O=C(O)c1ccc(NC(c2ccc3cccnc3c2O)c2c(F)cc(Br)cc2F)cc1` (stereo not drawn) [Compound 25, 4-(((4-Bromo-2,6-difluorophenyl)(8-hydroxyquinolin-7-yl)methyl)amino)benzoic acid] stands “no significant reduction in Rce1 activity”; under `C[C@@H](N[C@H](c1ccccc1)c1c(O)ccc2ccccc12)c1ccccc1` [Compound 47], “weaker inhibitors”.
Still for that read-out and setting: under `Oc1ccc2ccccc2c1C(Nc1ccccc1)c1ccccc1` (stereo not drawn) [Compound 34, 1-(Phenyl(phenylamino)methyl)naphthalen-2-ol] stands “weaker inhibitors”; under `N#Cc1ccc(C(Nc2ccc(C(=O)O)cc2)c2ccc3cccnc3c2O)cc1` (stereo not drawn) [Compound 3, 4-(((4-Cyanophenyl)(8-hydroxyquinolin-7-yl)methyl)amino)benzoic acid], “did not inhibit HsRce1 activity significantly”.
On to `O=C(O)c1ccc(NC(c2ccc(Br)cc2)c2ccc3cccnc3c2O)cc1` (stereo not drawn) [Compound 5, 4-(((4-Bromophenyl)(8-hydroxyquinolin-7-yl)methyl)amino)benzoic acid], for which the “FTase activity inhibition (in words)” value in assay [7] was “not inhibited”.
Turning to `c1ccc(NC(c2ccccc2)c2ccc3ccccc3c2)cc1` (stereo not drawn) [Compound 44, N-(naphthalen-2-yl(phenyl)methyl)aniline], the “HsRce1 inhibition (in words)” value in assay [1] was “little inhibitory activity”.
